# Source: ChEMBL document CHEMBL1123180, “Improved glucose tolerance in rats treated with oxazolidinediones” (1986)
# Active and inactive are the calls of the source. The rule behind the calls is not given here.
# Experiments:
# Rattus norvegicus [1] = assay: Compound was tested for the ability to lower blood sugar level at the dose of 10 mg/kg in fasted rats, by using glucose tolerance test(GTT); NA=Inactive; type: functional, organism-based; set-up: dose 10 mg/kg
# In short: (§1)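 Male albino rats, groups of five or six, fasted 18–24 h. Glucose 1 g/kg given ip; test drug (0.1 to 100 mg/kg) or water (controls) given orally. Tail-vein blood sampled over 0–3 h; glucose (mg/100 mL) measured by Autoanalyser ferricyanide method. Value is percent lowering of blood glucose vs controls at 0.5 h; a lowering of ≥9% is needed for P = 0.05.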
# Rattus norvegicus [2] = assay: Ability to lower blood sugar level at the dose of 100 mg/kg in fasted rats, by using glucose tolerance test(GTT); type: functional; in short: as §1
# Rattus norvegicus [3] = assay: Ability to lower blood sugar level at the dose of 10 mg/kg in fasted rats, by using glucose tolerance test(GTT); NA=Inactive; type: functional, organism-based; set-up: dose 10 mg/kg; in short: as §1
# Rattus norvegicus [4] = assay: Compound was tested for the ability to lower blood sugar level at the dose of 25 mg/kg in fasted rats, by using glucose tolerance test(GTT); type: functional; in short: as §1
# Rattus norvegicus [5] = assay: Ability to lower blood sugar level at the dose of 25 mg/kg in fasted rats, by using glucose tolerance test(GTT); NA=Inactive; type: functional, organism-based; set-up: dose 25 mg/kg; in short: as §1
# Rattus norvegicus [6] = assay: Ability to lower blood sugar level at the dose of 100 mg/kg in fasted rats, by using glucose tolerance test(GTT); NA=Inactive; type: functional, organism-based; set-up: dose 100 mg/kg; in short: as §1
# Rattus norvegicus [7] = assay: Ability to lower blood sugar level at the dose of 25 mg/kg in fasted rats, by using glucose tolerance test(GTT); type: functional; in short: as §1
# Rattus norvegicus [8] = assay: Ability to lower blood sugar level at the dose of 2.5 mg/kg in fasted rats, by using glucose tolerance test(GTT); type: functional; in short: as §1
# Rattus norvegicus [9] = assay: Compound was tested for the ability to lower blood sugar level at the dose of 1 mg/kg in fasted rats, by using glucose tolerance test(GTT); type: functional; in short: as §1
# Rattus norvegicus [10] = assay: Ability to lower blood sugar level at the dose of 25 mg/kg in fasted rats, by using glucose tolerance test(GTT)
# Rattus norvegicus [11] = assay: Ability to lower blood sugar level at the dose of 10 mg/kg in fasted rats, by using glucose tolerance test(GTT); type: functional; in short: as §1
# Rattus norvegicus [12] = assay: Compound was tested for the ability to lower blood sugar level at the dose of 100 mg/kg in fasted rats, by using glucose tolerance test(GTT); NA=Inactive; type: functional, organism-based; set-up: dose 100 mg/kg
# In short: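 Male albino rats (groups of five or six) fasted 18–24 h, given glucose 1 g/kg ip plus oral drug (range 0.1–100 mg/kg) or water for controls. Tail-vein blood glucose sampled over 0–3 h, read by ferricyanide autoanalyser method. Value is percent blood glucose lowering vs controls at 0.5 h; ≥9% lowering needed for significance at P = 0.05.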
# Rattus norvegicus [13] = assay: Compound was tested for the ability to lower blood sugar level at the dose of 50 mg/kg in fasted rats, by using glucose tolerance test(GTT); type: functional; in short: as §1
# Rattus norvegicus [14] = assay: Compound was tested for the ability to lower blood sugar level at the dose of 100 mg/kg in fasted rats, by using glucose tolerance test(GTT); type: functional; in short: as §1
# Rattus norvegicus [15] = assay: Compound was tested for the ability to lower blood sugar level at the dose of 25 mg/kg in fasted rats, by using glucose tolerance test(GTT); NA=Inactive; type: functional, organism-based; set-up: dose 25 mg/kg; in short: as §1
# Rattus norvegicus [16] = assay: Compound was tested for the ability to lower blood sugar level at the dose of 0.63 mg/kg in fasted rats, by using glucose tolerance test(GTT); type: functional; in short: as §1
# Rattus norvegicus [17] = assay: Ability to lower blood sugar level at the dose of 5 mg/kg in fasted rats, by using glucose tolerance test(GTT); type: functional; in short: as §1
smiles,measurement,setting,value
COc1ccc(S(N)(=O)=O)cc1C1OC(=O)NC1=O (configuration not stated),Blood sugar lowering,Rattus norvegicus [1],inactive
O=C1NC(=O)C(c2ccc(F)cc2)O1 (configuration not stated),Blood sugar lowering,Rattus norvegicus [2],21%
O=C1NC(=O)C(c2ccc(F)cc2C(F)(F)F)O1 (configuration not stated),Blood sugar lowering,Rattus norvegicus [3],inactive
COc1ccc(OC)c(C2OC(=O)NC2=O)c1 (configuration not stated),Blood sugar lowering,Rattus norvegicus [3],inactive
COc1ccc([N+](=O)[O-])cc1C1OC(=O)NC1=O (configuration not stated),Blood sugar lowering,Rattus norvegicus [4],17%
COc1ccc(-c2ccccc2)cc1C1OC(=O)NC1=O (configuration not stated),Blood sugar lowering,Rattus norvegicus [5],inactive
CNC(=O)Nc1ccccc1C1OC(=O)NC1=O (configuration not stated),Blood sugar lowering,Rattus norvegicus [6],inactive
Cc1ccc(C2OC(=O)NC2=O)cc1 (configuration not stated),Blood sugar lowering,Rattus norvegicus [2],10%
CCSc1cccc(F)c1C1OC(=O)NC1=O (configuration not stated),Blood sugar lowering,Rattus norvegicus [7],17%
Cc1ccc(F)cc1C1OC(=O)NC1=O (configuration not stated),Blood sugar lowering,Rattus norvegicus [7],19%
"COc1ccc(Cl)cc1C1OC(=O)NC1=O (single isomer, unassigned; (+))",Blood sugar lowering,Rattus norvegicus [8]; 2.5 mg/kg,12%
COc1ccc(Cl)cc1C1OC(=O)NC1=O (configuration not stated),Blood sugar lowering,Rattus norvegicus [9],12%
COc1cccc([N+](=O)[O-])c1C1OC(=O)NC1=O (configuration not stated),Blood sugar lowering,Rattus norvegicus [10],10%
Cc1cccc(C)c1C1OC(=O)NC1=O (configuration not stated),Blood sugar lowering,Rattus norvegicus [11],13%
COc1ccc(S(=O)(=O)NC(=O)NC2CCCCC2)cc1C1OC(=O)NC1=O (configuration not stated),Blood sugar lowering,Rattus norvegicus [5],inactive
O=C1NC(=O)C(c2c(F)cccc2C(F)(F)F)O1 (configuration not stated),Blood sugar lowering,Rattus norvegicus [5],inactive
NC1=NC(=O)C(c2ccccc2)O1 (configuration not stated),Blood sugar lowering,Rattus norvegicus [12],inactive
COc1ccc(F)cc1C1OC(=O)NC1=O (configuration not stated),Blood sugar lowering,Rattus norvegicus [8],15%
COc1cccc(C2OC(=O)NC2=O)c1OC (configuration not stated),Blood sugar lowering,Rattus norvegicus [13],12%
O=C1NC(=O)C(c2ccccc2NS(=O)(=O)c2ccccc2)O1 (configuration not stated),Blood sugar lowering,Rattus norvegicus [5],inactive
O=C1NC(=O)C(c2ccccc2Cl)O1 (configuration not stated),Blood sugar lowering,Rattus norvegicus [11],11%
COc1cccc(F)c1C1OC(=O)NC1=O (configuration not stated),Blood sugar lowering,Rattus norvegicus [9],11%
COc1cccc(OC)c1C1OC(=O)NC1=O (configuration not stated),Blood sugar lowering,Rattus norvegicus [11],12%
COc1ccc(C(C)C)cc1C1OC(=O)NC1=O (configuration not stated),Blood sugar lowering,Rattus norvegicus [3],inactive
O=C1NC(=S)OC1c1ccccc1 (configuration not stated),Blood sugar lowering,Rattus norvegicus [14],17%
Cl.Nc1ccccc1C1OC(=O)NC1=O (configuration not stated),Blood sugar lowering,Rattus norvegicus [7],15%
O=C1NC(=O)C(c2cccc(Oc3ccccc3)c2)O1 (configuration not stated),Blood sugar lowering,Rattus norvegicus [2],12%
O=C1NC(=O)C(c2c(F)cccc2Cl)O1 (configuration not stated),Blood sugar lowering,Rattus norvegicus [11],12%
C=CCOc1cccc(Cl)c1C1OC(=O)NC1=O (configuration not stated),Blood sugar lowering,Rattus norvegicus [8],17%
O=C1NC(=O)C(c2ccccc2)S1 (configuration not stated),Blood sugar lowering,Rattus norvegicus [14],34%
same,Blood sugar lowering,Rattus norvegicus [15],inactive
COc1cc(C2OC(=O)NC2=O)c(Cl)cc1C (configuration not stated),Blood sugar lowering,Rattus norvegicus [3],inactive
Cc1ccccc1C1OC(=O)NC1=O (configuration not stated),Blood sugar lowering,Rattus norvegicus [11],14%
CS(=O)(=O)Nc1ccccc1C1OC(=O)NC1=O (configuration not stated),Blood sugar lowering,Rattus norvegicus [5],inactive
COc1cccc(Cl)c1C1OC(=O)NC1=O (configuration not stated),Blood sugar lowering,Rattus norvegicus [16],11%
O=C1NC(=O)C(c2cccc(Cl)c2)O1 (configuration not stated),Blood sugar lowering,Rattus norvegicus [2],26%
COc1c(F)cc(C)cc1C1OC(=O)NC1=O (configuration not stated),Blood sugar lowering,Rattus norvegicus [11],17%
O=C1NC(=O)C(c2cccc(C(F)(F)F)c2)O1 (configuration not stated),Blood sugar lowering,Rattus norvegicus [11],17%
COc1cc(C)c(Cl)cc1C1OC(=O)NC1=O (configuration not stated),Blood sugar lowering,Rattus norvegicus [3],inactive
O=C1NC(=O)C(c2ccccc2OCc2ccccc2)O1 (configuration not stated),Blood sugar lowering,Rattus norvegicus [2],11%
CCC1(c2ccccc2)OC(=O)NC1=O (configuration not stated),Blood sugar lowering,Rattus norvegicus [6],inactive
CC(C)Oc1cccc(F)c1C1OC(=O)NC1=O (configuration not stated),Blood sugar lowering,Rattus norvegicus [7],15%
O=C1NC(=O)C(c2ccc3c(c2)OCO3)O1 (configuration not stated),Blood sugar lowering,Rattus norvegicus [2],18%
CC(=O)Nc1ccccc1C1OC(=O)NC1=O (configuration not stated),Blood sugar lowering,Rattus norvegicus [17],14%
CSc1cccc(Cl)c1C1OC(=O)NC1=O (configuration not stated),Blood sugar lowering,Rattus norvegicus [7],21%
COc1ccc(Br)cc1C1OC(=O)NC1=O (configuration not stated),Blood sugar lowering,Rattus norvegicus [17],22%
COc1c(C)cc(Cl)cc1C1OC(=O)NC1=O (configuration not stated),Blood sugar lowering,Rattus norvegicus [11],17%
